Test results taken from ChEMBL document CHEMBL1136765, “1,3-dioxolane-based ligands as a novel class of alpha1-adrenoceptor antagonists” (J Med Chem, 2003).

Experiments:
Format in all cases: functional, tissue-based
[1] = biological target: T1, Alpha-1B adrenergic receptor (Rattus norvegicus) (UniProt P15823); experiment: Inhibition of (-)-phenylephrine-induced contraction of rat spleen (Alpha-1B adrenergic receptor )
T1 sequence (whole entry): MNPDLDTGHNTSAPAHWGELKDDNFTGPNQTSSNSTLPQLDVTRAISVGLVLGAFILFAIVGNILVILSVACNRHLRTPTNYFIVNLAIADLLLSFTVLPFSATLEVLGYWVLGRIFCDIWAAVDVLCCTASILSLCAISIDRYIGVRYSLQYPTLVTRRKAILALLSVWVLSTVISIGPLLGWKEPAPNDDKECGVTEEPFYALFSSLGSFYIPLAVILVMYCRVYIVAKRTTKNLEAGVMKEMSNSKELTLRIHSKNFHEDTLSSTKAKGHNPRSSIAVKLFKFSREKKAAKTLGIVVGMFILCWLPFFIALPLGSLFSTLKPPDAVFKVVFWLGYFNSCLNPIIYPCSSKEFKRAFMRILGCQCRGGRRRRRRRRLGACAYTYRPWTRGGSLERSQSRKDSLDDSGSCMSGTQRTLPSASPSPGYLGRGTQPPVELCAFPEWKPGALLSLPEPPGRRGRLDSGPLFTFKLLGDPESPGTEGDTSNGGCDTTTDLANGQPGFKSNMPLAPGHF
Method in brief: (§1)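 Rat spleen strips in buffer containing 4 µM propranolol to block β-adrenoceptors, 1 g resting tension, 2 h equilibration. Isometric cumulative phenylephrine curves at 30 min intervals; first discarded, second control.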

[2] = biological target: T2, Alpha-1D adrenergic receptor (Rattus norvegicus, UniProt P23944); experiment: Antagonistic activity against (-)-noradrenaline-induced contraction of rat thoracic aorta (Alpha-1D adrenergic receptor); conditions: read-out: pA2 (converted)
T2 sequence (P23944 whole entry): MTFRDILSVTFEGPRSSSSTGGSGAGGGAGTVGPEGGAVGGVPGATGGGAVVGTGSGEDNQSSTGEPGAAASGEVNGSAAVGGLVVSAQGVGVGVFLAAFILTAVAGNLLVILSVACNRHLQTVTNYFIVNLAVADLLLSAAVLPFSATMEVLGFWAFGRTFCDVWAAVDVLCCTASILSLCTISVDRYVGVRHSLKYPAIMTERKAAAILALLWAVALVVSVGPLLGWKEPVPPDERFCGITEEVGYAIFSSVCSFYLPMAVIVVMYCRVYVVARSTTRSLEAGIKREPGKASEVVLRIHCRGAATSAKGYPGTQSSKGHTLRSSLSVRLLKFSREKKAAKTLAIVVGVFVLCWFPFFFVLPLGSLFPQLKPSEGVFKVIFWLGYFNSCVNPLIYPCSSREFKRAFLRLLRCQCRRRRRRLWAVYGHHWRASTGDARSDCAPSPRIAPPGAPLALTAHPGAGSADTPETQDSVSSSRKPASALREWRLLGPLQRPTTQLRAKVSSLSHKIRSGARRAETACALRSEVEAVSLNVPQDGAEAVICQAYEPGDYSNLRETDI
Method in brief: (§2)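 Endothelium-denuded rat thoracic aorta strips (denudation confirmed by no 100 µM acetylcholine relaxation after 1 µM noradrenaline) in Tyrode, 1 g tension, ≥2 h equilibration. Cumulative (-)-noradrenaline curves at 1 h intervals; third as control, antagonist 30 min before fourth.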

[3] = biological target: T3, Alpha-1D adrenergic receptor (Rattus norvegicus) (UniProt P23944); experiment: Inhibition of (-)-noradrenaline-induced contraction of rat thoracic aorta (Alpha-1D adrenergic receptor); method in brief: as §2
T3 sequence (whole entry): T2 sequence (P23944 whole entry)

[4] = biological target: T4, Alpha-1A adrenergic receptor (Rattus norvegicus, UniProt P43140); experiment: Antagonistic activity against (-)-noradrenaline-induced contraction of rat prostatic vas deferens (alpha1A receptor); conditions: read-out: pA2 (converted)
T4 sequence (P43140 whole entry): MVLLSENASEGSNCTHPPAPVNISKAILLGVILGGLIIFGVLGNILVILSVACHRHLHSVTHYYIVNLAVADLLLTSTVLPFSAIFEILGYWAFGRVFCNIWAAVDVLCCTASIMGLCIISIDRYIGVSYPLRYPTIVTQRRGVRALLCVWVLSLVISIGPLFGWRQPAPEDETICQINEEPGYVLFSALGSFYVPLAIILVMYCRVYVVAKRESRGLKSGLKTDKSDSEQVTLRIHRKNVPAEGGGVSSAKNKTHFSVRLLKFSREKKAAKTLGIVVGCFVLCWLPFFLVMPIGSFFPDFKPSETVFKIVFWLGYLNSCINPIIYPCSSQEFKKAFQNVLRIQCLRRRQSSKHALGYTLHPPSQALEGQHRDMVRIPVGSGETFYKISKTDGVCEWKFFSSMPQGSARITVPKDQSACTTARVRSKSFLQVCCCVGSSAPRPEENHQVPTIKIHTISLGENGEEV
Method in brief: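 Rat prostatic vas deferens portion equilibrated 60 min, washed every 15 min, primed twice with 10 µM noradrenaline, re-equilibrated 60 min; control noradrenaline concentration-response curve, then antagonist 30 min before repeat curve.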

[5] = biological target: T5, Alpha-1B adrenergic receptor (Rattus norvegicus, UniProt P15823); experiment: Antagonistic activity against (-)-phenylephrine-induced contraction of rat spleen (Alpha-1B adrenergic receptor ); conditions: read-out: pA2 (converted); method in brief: as §1
T5 sequence (P15823 whole entry): T1 sequence (whole entry)

Row | SMILES | pKb [1] | Kb [2] | pKb [3] | Kb [4] | Kb [5]
1 | O=C(O)C(=O)O.c1ccc(OCCNCC2COC(c3ccccc3)(c3ccccc3)O2)cc1 (centres undefined) | 5.86 | 4.27 nM |  |  | 
2 | C[N+](C)(CCOc1ccccc1)CC1COC(c2ccccc2)(c2ccccc2)O1.O=C([O-])C(=O)O (centres undefined) | 5.6 |  | 6.19 |  | 
3 | CN(CCOc1ccccc1)CC1COC(c2ccccc2)(c2ccccc2)O1.O=C(O)C(=O)O (centres undefined) | 5.31 |  | 6.06 |  | 
4 | COc1ccccc1OCCNCC1COC(c2ccccc2)(c2ccccc2)O1.O=C(O)C(=O)O (centres undefined) |  | 2.24 nM |  | 29.5 nM | 43.7 nM
